# Only some compounds are listed: those with a hit (about 1.3% of all), similar ones and a draw of the others.
# EP2 antag: human EP2 receptor antagonists, primary screen, TR-FRET cAMP, C6 glioma cells. Prostaglandin E2 receptor EP2 subtype (Homo sapiens), P43116. AID 1422, 2008. hit rate 0.52% among 260,000. C6 glioma cells expressing human EP2; cells stimulated with saturating PGE2. inhibition, % at 25 µM;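 active = percent inhibition above 40 after rounding to a whole number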;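 note: rat C6 glioma host cells with rolipram phosphodiesterase inhibitor present; the protocol text gives 20 µM as final concentration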
# Target sequence (P43116 whole entry, looked up): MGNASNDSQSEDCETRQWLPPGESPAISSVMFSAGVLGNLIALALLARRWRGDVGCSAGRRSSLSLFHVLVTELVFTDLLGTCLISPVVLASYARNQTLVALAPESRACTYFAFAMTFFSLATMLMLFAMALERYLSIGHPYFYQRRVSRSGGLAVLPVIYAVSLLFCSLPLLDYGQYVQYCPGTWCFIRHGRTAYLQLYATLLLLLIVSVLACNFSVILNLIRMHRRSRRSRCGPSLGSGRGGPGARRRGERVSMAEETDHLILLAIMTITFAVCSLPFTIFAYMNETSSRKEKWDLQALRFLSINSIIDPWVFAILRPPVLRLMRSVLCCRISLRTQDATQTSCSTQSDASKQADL
# EP2 mod: EP2 receptor modulators, cAMP readout, primary screen, cell-based, HTRF cAMP, PGE2 stimulation | hit rate 0.83% among 260,000 | Prostaglandin E2 receptor EP2 subtype (Homo sapiens), P43116 | EP2-expressing cells, cAMP HTRF FRET, PGE2 co-stimulation | AID 940, 2007 | induction, % at 25 µM;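 active = compounds whose cAMP rise, as percent of the full-agonist control response, exceeds 60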;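 note: rat C6 glioma line stably carrying human EP2 under a CMV promoter; the protocol text gives 20 µM as final concentration; 100% = response of wells given 1 µM PGE2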
# NR2E3 ag-1: NR2E3 agonists in two-hybrid cells, primary screen, cell-based, luminescence, CHO-S, Gal4-NCOR/VP16-NR2E3; Photoreceptor-specific nuclear receptor (Homo sapiens), Q9Y5X4; luciferase; inhibition of corepressor binding, % at 3.98 µM; hit rate 0.35% among 360,000;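 active = inhibition above the mean of all tested compounds plus 3 SD, cut at about 70% in these data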;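 note: 0% = DMSO with NR2E3 transfected cells and 100% = cells lacking NR2E3 construct; higher means lower luciferase signal from less NR2E3 corepressor binding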
# Target sequence (Q9Y5X4 whole entry, looked up, the tested form may be a part): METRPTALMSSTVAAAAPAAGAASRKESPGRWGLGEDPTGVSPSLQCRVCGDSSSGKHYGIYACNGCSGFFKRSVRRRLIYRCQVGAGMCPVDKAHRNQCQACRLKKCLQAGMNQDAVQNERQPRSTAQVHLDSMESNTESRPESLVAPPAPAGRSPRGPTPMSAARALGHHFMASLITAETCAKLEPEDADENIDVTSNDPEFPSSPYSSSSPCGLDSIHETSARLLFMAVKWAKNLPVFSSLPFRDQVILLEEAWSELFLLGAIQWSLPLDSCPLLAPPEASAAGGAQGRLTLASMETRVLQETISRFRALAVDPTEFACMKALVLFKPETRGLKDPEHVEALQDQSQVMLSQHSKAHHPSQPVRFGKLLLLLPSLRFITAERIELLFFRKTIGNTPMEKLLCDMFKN
# Furin inhibitor: human furin inhibitors, primary screen, biochemical, fluorescence intensity; P09958; purified furin, fluorogenic substrate cleavage; inhibition, % at 20 µM or 30 µM; hit rate 0.061% among 220,000; AID 463115, 2010; in the data active = inhibition above about 25%
# NR2E3 ag-2: inhibitors of NR2E3-RetCOR corepressor binding, primary screen, NR2E3 agonist project, biochemical, TR-FRET, GST-NR2E3, biotin-RetCOR | AID 2300, 2010 | inhibition of corepressor binding, % at 4.78 µM | hit rate 0.12% among 320,000 | Photoreceptor-specific nuclear receptor (Homo sapiens), Q9Y5X4 | 1536-well;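 active = percent inhibition above the cutoff of mean plus 3 SD of all tested compounds, set per screening campaign, cut at about 20% in these data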;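 note: 0% = DMSO wells and 100% = biotin wells as full block of FRET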
#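 Material: NR2E3–RetCOR corepressor complex | Quantity: 1.35 nM GST-tagged NR2E3 final | Schedule: 5 h at 4 °C | Replication: Singlicate compound wells | Reagent: RetCOR corepressor, biotinylated, 7 nM | Controls: Biotin wells as high control, 0.6% DMSO wells as low control | Signal: TR-FRET, Eu(K)-anti-GST donor, streptavidin-D2 acceptor, ex 340, em 617/671 nm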
# GASC-1 inh: inhibitors of GASC-1 histone demethylase, primary screen, biochemical, fluorescence, DELFIA europium; Lysine-specific demethylase 4C (Homo sapiens), Q9H3R0; GST-JMJD2C(1-420) H3K9me3 demethylation; inhibition, % at 2.35 µM; hit rate 0.069% among 330,000;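 active = more than half of a compound's replicate wells show inhibition beyond 50%, single wells judged on their own value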;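 note: signal counts dimethyl H3K9 product captured on neutravidin plate; 0% = median of DMSO wells and 100% = 0.3 times that DMSO median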
# NR2E3 ag conf: NR2E3 agonist confirmation in cells, cell-based, luminescence, CHO-S two-hybrid; shares compounds with NR2E3 ag-1; CHO-S mammalian two-hybrid NR2E3-NCOR, luciferase luminescence; inhibition, % at 3.98 µM; hit rate 51% among 2,300;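 active = average inhibition above a cutoff equal to the mean inhibition of all tested compounds plus one SD, cut at about 70% in these data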;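 note: 0% = DMSO in NR2E3 cells and 100% = DMSO in cells lacking NR2E3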
# VP16 counter: GAL4-VP16 reporter modulators, confirmation, counter-screen for NR2E3 agonist project, cell-based, luminescence, CHO-S, high throughput; shares compounds with NR2E3 ag-1; CHO-S GAL4-VP16 luciferase reporter; inhibition, % at 3.98 µM; hit rate 29% among 2,300;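 active = mean inhibition above a cutoff equal to the average over all tested compounds plus one standard deviation, cut at about 70% in these data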;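 note: luciferase from a UAS reporter driven by GAL4-VP16 transactivation; 0% = DMSO with VP16-transfected cells and 100% = DMSO with cells lacking VP16; higher means less reporter light so more repression of VP16 activity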
# * marks the source's active call; other numbers are inactive results; x = no result given.
SMILES,EP2 antag,EP2 mod,NR2E3 ag-1,Furin inhibitor,NR2E3 ag-2,GASC-1 inh,NR2E3 ag conf,VP16 counter
O=C(NNc1ccccc1)C(=O)NNc1ccccc1,x,x,52.6,x,x,x,51.8,9.2
CCOc1ccc(S(=O)(=O)N2CCCC(C(=O)Nc3ccc(C)c(F)c3)C2)cc1 (stereo unspecified),7.1,-21.5,x,x,x,x,x,x
C=CCOc1ccc(C2NC(=O)NC(C)=C2C(=O)OCC)cc1 (stereo unspecified),15.3,-43.4,x,x,x,x,x,x
Cc1ccc(S(=O)(=O)Nc2cccc3cccnc23)c([N+](=O)[O-])c1,x,x,75.5*,x,1.1,0.1,54.6,22.4
O=C(c1cc(COc2cccc(C(F)(F)F)c2)on1)N1CCC(Oc2cccnc2)CC1,x,x,77.6*,x,-2.3,-8.3,92.3*,74.8*
COc1ccccc1NC(=O)CSc1nc(N)c(C#N)cc1C#N,11.4,-43.9,-13.7,-2.7,-1.3,-25.9,x,x
CCCc1c(C)c2cc(Cl)c(O)cc2oc1=O,22.5,-39.4,x,x,x,x,x,x
O=C(O)C1C2C=CC(C2)C1C(=O)Nc1ccc2c(c1)OCCO2 (stereo unspecified),6.9,3.5,62.6,-16.1,0.1,1.4,22.0,-2.8
COc1ccc(CCNC(=O)c2nnn(-c3ccc4c(c3)OCCO4)c2N)cc1OC,7.0,-20.8,65.9,-23.2,1.5,1.6,51.0,23.9
COc1ccc(C(Nc2ccccn2)c2c(NC(=O)c3ccco3)sc(C)c2C)cc1 (stereo unspecified),7.1,-0.9,-67.4,-21.3,1.4,10.8,x,x
Fc1ccc(Nc2nc(NCc3ccccc3)nc3ccsc23)cc1,x,x,54.6,x,x,x,59.4,41.0
CC(=O)c1ccc(S(=O)(=O)N2CCN(c3ccnc4cc(Cl)ccc34)CC2)cc1,x,x,59.1,x,x,x,62.4,54.2
Cc1cc(C2=NNC(=NC3CC3)SC2)c(C)n1-c1ccccc1F,6.5,-18.8,94.2*,-0.5,1.1,0.5,89.2*,90.7*
CC1=C(C(=O)Nc2ccc(C)cc2C)C(c2cccs2)NC(=O)N1 (stereo unspecified),21.4,-20.8,x,x,x,x,x,x
CC1CCN(c2ccc(C(N)=O)cc2NC(=O)c2ncoc2-c2cccs2)CC1,x,-26.5,x,x,x,x,x,x
COc1ccc(/C=N/Nc2cc(C)nc(-n3nc(C)cc3C)n2)c(OC)c1,2.6,-15.2,64.5,0.8,1.6,6.7,7.8,5.4
O=C(Nc1cccc(Cl)c1)c1cc(N=Nc2ccc([N+](=O)[O-])cc2Cl)ccc1O,39.4,-64.4,71.3*,-1.8,2.5,-9.5,100.3*,92.4*
CCc1n(CC(O)COc2ccc(Cl)cc2)c2ccccc2[n+]1C (stereo unspecified),7.3,15.2,x,x,x,x,x,x
Cc1ccccc1C(=O)N1CCC(C(=O)N2CCC(C(N)=O)CC2)CC1,8.9,-31.4,x,x,x,x,x,x
O=c1cc(-c2ccccc2Cl)oc2cc(O)cc(O)c12,3.6,29.4,-37.7,-10.2,3.8,-5.7,x,x
N=C1SC(c2ccccc2)C(=O)N1c1ncc(Cc2ccccc2Cl)s1 (stereo unspecified),16.9,23.2,57.8,-18.1,-1.2,-3.4,59.0,20.4
Cc1ccc(OCc2cc(C(=O)N3CCC(Oc4cccnc4)CC3)no2)cc1C,x,x,96.9*,x,1.0,-4.9,91.4*,69.9
CCC(=O)Nc1cc(NC(=O)CSc2nc3c(c(=O)n(C)c(=O)n3C)n2C)ccc1C,5.1,-4.2,x,x,x,x,x,x
CCC(c1nnnn1C1CCCCC1)N(Cc1ccc(C)cc1)Cc1cc2c(C)ccc(C)c2[nH]c1=O (stereo unspecified),5.6,29.5,x,x,x,x,x,x
O=C(CSc1nnnn1-c1ccc2c(c1)OCCO2)Nc1nc2c(s1)CCCC2,8.0,-47.3,95.7*,-23.5,2.8,-23.1,98.5*,4.9
SMILES,EP2 antag,EP2 mod,NR2E3 ag-1,Furin inhibitor,NR2E3 ag-2,GASC-1 inh,NR2E3 ag conf,VP16 counter
O=C(C1CCC(CNS(=O)(=O)c2cccc3nsnc23)CC1)N1CC=C(c2ccccc2)CC1 (stereo unspecified),6.4,-4.8,50.2,-23.1,1.6,3.0,87.8*,56.4
CC(C)(C)C(=O)Nc1ccc(NC(=O)c2ccco2)nc1,x,x,88.0*,x,1.6,-3.5,64.9,39.6
O=C(Cn1nc(-c2ccccc2)ccc1=O)NCC1COCCO1 (stereo unspecified),9.4,6.8,-4.9,-10.8,1.4,7.0,x,x
COc1ccc(NC(=O)CSc2nc(Cc3ccccc3)nc3ccccc23)cc1,12.2,22.7,x,x,x,x,x,x
COc1cccc(CN(C)C(=O)c2cccc(S(=O)(=O)N3CCN(Cc4ccccc4)CC3)c2)c1OC,x,x,63.3,x,x,x,65.7,46.1
O=S(=O)(c1cc(F)ccc1F)N1CCN(c2ncnc3ccccc23)CC1,x,x,87.7*,x,x,1.6,92.0*,74.4*
O=C(OCc1ccccc1)N(CCCCN(CCCNCc1ccccc1)C(=O)OCc1ccccc1)CCCNCc1ccccc1,x,x,47.8,x,x,x,61.6,26.0
CC(C)NS(=O)(=O)c1ccc(OCC(=O)N2CCCC2)cc1,9.6,-0.7,5.3,-15.4,-4.2,8.0,x,x
O=C(Nc1ccc(OC(F)F)cc1)Nc1cccc(C(F)(F)F)c1,7.8,-22.8,56.7,-13.6,-0.2,4.7,24.2,31.1
Fc1ccc(N=c2ssnc2Cl)c(F)c1,5.5,-97.3,-5.6,-4.5,2.5,-3.9,x,x
Oc1ccc(Cl)cc1Sc1cc(Cl)ccc1O,17.1,1.6,60.8,x,x,x,100.2*,66.1
COc1cc2ccccc2cc1C(=O)NC(=S)Nc1ccc(C(=O)O)cc1,x,x,-52.0,x,-0.1,6.8,x,x
O=C(Nc1ccc(OC(F)(F)F)cc1)Nc1cccc([N+](=O)[O-])c1,12.2,-9.7,93.7*,-12.9,-3.5,-3.4,99.3*,87.9*
Cc1cccc(C)c1NCc1nnc(SCC(=O)Nc2cccc3ccccc23)n1C,17.2,-50.0,x,x,x,x,x,x
CCCOc1c(CN2CCC(NC(C)=O)(c3ccccc3F)CC2)cccc1OC,8.0,-32.4,x,x,x,x,x,x
CCCCN(CC)c1nc(-c2ccncc2)nc2ccccc12,2.2,52.3,-11.1,-19.3,-1.0,-4.6,x,x
FC(F)(F)c1cnc(NNC(=S)Nc2ccc(Cl)cc2)c(Cl)c1,3.5,-30.3,70.1*,-21.8,1.1,8.3,94.1*,76.8*
Cc1cc(N/N=C/c2ccc(F)cc2)nc(-n2nc(C)cc2C)n1,5.5,-17.0,94.4*,-2.3,-0.9,-1.6,2.8,24.9

# From PubChem BioAssay
